Broadly, the Ki is the dissociation constant of the complex between target and ligand, obtained from inhibition or displacement. Read a high Ki as a looser hold on the target.

These results are taken from ChEMBL document CHEMBL1135435, “Synthesis and pharmacological evaluation of 5-(4-biphenyl)-3-methyl-4-phenyl-1,2,4-triazole derivatives as a novel class of selective antagonists for the human vasopressin V(1A) receptor” (J Med Chem, 2002).

In assay [1] the target is Vasopressin V1a receptor (Homo sapiens, UniProt P37288). The assay is described as follows: Binding affinity at cloned human Vasopressin V1a receptor stably expressed in CHO cells, using [3H]AVP as radioligand. The format is cell-based. An outline of the steps: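 Membranes from CHO cells stably expressing cloned human receptor; [3H]AVP (0.5-1.0 nM) with graded test concentrations in 50 mM Tris-HCl pH 7.4, 10 mM MgCl2, 0.1% BSA, 60 min at 25 °C. Stopped with ice-cold Tris buffer, rapid GF/B filtration, scintillation counting. Nonspecific binding with 1 μM unlabeled AVP.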
Chain of Vasopressin V1a receptor (Homo sapiens, UniProt P37288) (P37288 whole entry): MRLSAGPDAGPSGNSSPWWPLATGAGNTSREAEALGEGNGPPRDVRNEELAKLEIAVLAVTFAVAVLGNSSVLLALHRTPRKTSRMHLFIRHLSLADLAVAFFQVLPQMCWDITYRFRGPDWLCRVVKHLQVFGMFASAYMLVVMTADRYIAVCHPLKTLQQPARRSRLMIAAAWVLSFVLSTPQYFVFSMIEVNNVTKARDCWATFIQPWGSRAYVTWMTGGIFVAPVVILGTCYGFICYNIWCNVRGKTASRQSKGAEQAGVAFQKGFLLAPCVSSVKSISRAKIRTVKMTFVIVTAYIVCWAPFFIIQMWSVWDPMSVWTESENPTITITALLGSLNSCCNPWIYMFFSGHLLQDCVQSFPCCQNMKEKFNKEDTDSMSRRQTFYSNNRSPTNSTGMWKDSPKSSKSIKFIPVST

A short description of assay [2]: Selectivity ratio of affinity at human Vasopressin V2 receptor to that of human Vasopressin V1a receptor. In short, it runs like this:
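Ratio of hV2 Ki to hV1A Ki, each from [3H]AVP displacement on membranes of CHO cells stably expressing the cloned human receptor (60 min, 25 °C, filtration read-out; Ki via Cheng–Prusoff using Scatchard Kd).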

The target in assay [3] is Vasopressin V2 receptor (Homo sapiens, UniProt P30518). The assay can be described thus: Binding affinity at cloned human Vasopressin V2 receptor stably expressed in CHO cells, using [3H]AVP as radioligand. The format is cell-based. In short, it runs like this: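 Membranes from CHO cells stably expressing cloned human receptor; [3H]AVP (0.5-1.0 nM) with graded test concentrations in 50 mM Tris-HCl pH 7.4, 10 mM MgCl2, 0.1% BSA, 60 min at 25 °C. Stopped with ice-cold Tris buffer, rapid GF/B filtration, scintillation counting. Nonspecific binding with 1 μM unlabeled AVP. Ki = IC50/(1+[L]/Kd); Kd from Scatchard: 0.39 nM (V1A), 1.21 nM (V2).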
Chain of Vasopressin V2 receptor (Homo sapiens, UniProt P30518) (P30518 whole entry): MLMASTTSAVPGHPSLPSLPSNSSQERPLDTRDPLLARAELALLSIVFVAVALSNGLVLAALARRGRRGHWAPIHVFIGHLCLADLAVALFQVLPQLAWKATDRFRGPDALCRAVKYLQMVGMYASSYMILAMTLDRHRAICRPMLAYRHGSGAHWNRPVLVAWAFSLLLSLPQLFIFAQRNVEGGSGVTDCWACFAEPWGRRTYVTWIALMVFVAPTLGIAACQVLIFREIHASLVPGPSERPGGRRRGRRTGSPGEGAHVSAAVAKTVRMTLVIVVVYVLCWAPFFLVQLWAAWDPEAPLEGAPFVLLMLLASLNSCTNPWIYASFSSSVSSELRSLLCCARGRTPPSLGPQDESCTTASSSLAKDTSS

For assay [4], the target named is Vasopressin V1a receptor (Rattus norvegicus, UniProt P30560). The assay can be described thus: Binding affinity at Vasopressin V1a receptor, performed using [3H]AVP on rat liver. In short, it runs like this:
(§1)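 [3H]AVP binding on plasma membranes prepared from rat liver (V1A) or rat kidney (V2). Ki from four to six independent experiments in duplicate, mean ± SEM; selectivity expressed as V2/V1A Ki ratio.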

Assay [5] has as its target Vasopressin V2 receptor (Rattus norvegicus) (UniProt Q00788). The assay is described as follows: Selectivity ratio (Ki) of affinity at rat Vasopressin V2 receptor to that of rat Vasopressin V1a receptor. In short, it runs like this: as §1
Assay [6] deals with Vasopressin V2 receptor (Rattus norvegicus, UniProt Q00788). The assay can be described thus: Binding affinity at Vasopressin V2 receptor, performed using [3H]AVP on rat kidney. In short, it runs like this: as §1
Chain of Vasopressin V2 receptor (Rattus norvegicus, UniProt Q00788) (Q00788 whole entry): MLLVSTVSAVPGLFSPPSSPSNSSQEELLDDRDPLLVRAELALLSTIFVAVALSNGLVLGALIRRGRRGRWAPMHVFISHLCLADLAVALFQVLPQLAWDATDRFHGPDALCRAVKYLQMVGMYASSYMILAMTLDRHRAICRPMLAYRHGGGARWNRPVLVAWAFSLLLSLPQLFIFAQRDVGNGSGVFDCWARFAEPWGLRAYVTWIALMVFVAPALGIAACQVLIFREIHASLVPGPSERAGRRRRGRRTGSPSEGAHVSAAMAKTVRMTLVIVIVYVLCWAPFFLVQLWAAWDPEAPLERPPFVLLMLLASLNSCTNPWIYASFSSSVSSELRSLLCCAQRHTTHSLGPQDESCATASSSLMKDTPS

Where only a bound is given, the exact number is not on record here.

Chain of Vasopressin V1a receptor (Rattus norvegicus, UniProt P30560) (P30560 whole entry): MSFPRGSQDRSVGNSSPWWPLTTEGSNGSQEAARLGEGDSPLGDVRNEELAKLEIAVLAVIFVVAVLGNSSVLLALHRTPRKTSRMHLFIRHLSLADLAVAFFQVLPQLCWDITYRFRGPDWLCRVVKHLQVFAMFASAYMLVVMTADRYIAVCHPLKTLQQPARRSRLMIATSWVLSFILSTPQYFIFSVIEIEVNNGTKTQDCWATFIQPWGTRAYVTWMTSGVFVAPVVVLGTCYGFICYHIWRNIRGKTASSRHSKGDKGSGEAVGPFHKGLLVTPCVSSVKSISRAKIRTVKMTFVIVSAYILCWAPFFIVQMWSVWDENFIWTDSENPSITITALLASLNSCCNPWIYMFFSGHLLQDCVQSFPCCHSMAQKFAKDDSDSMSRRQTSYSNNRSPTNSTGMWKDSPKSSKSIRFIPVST
Chain of Vasopressin V2 receptor (Rattus norvegicus) (Q00788 whole entry): as the sequence (Q00788 whole entry) above

Turning to `Cc1nnc(-c2ccc(-c3ccccc3)cc2)n1-c1ccccc1OCCCCC1CCNCC1`, the Ki on Vasopressin V1a receptor [1] is 2.12 nM; at Vasopressin V2 receptor [3] it was 4430 nM. In addition, in assay [2], the Ratio is 2100.

With `CN(C)C1CCN(C(=O)/C=C2/c3ccccc3N(C(=O)c3ccc(NC(=O)c4ccccc4-c4ccccc4)cc3)CCC2(F)F)CC1`, the Ki at Vasopressin V1a receptor [4] was determined as 0.16 nM; on Vasopressin V2 receptor [6] it was 0.77 nM; on Vasopressin V1a receptor [1], 0.62 nM; on Vasopressin V2 receptor [3], 1.19 nM. Also, the Ratio in assay [5] amounted to 4.8; in assay [2], 1.9.

With `Cc1nnc(-c2ccc(-c3ccccc3)cc2)n1-c1ccccc1OCc1ccc(C(=O)N2CCN(C)CC2)cc1`, the inhibitory constant (Ki) came to 62.7 nM at Vasopressin V1a receptor [4], 364 nM on Vasopressin V2 receptor [6], 3.03 nM at Vasopressin V1a receptor [1] and 585 nM on Vasopressin V2 receptor [3]. The values for the Ratio in assay [5] and in assay [2] were 5.8 and 190, respectively.

Consider `Cc1nnc(-c2ccc(-c3ccccc3)cc2)n1-c1ccc(OCCCCCCN2CCN(C)CC2)cc1`, for which the Ki at Vasopressin V1a receptor [1] is > 10000 nM.

With `Cc1nnc(-c2ccc(-c3ccccc3)cc2)n1-c1ccccc1OCCCCCCCN1CCN(C)CC1`, the Ki at Vasopressin V1a receptor [1] stood at 4.5 nM; at Vasopressin V2 receptor [3] it was 2470 nM. In assay [2], the Ratio came to 550.

For `Cc1nnc(-c2ccc(-c3ccccc3)cc2)n1-c1ccccc1OCCCCN1CCN(C)CC1`, the figures for the Ki at Vasopressin V1a receptor [1] and at Vasopressin V2 receptor [3] were 29.1 nM and 10200 nM, respectively. For the same molecule, the Ratio in assay [2] amounted to 360.

As to `Cc1nnc(-c2ccc(-c3ccccc3)cc2)n1-c1ccccc1OCCC1CCNCC1`, the Ki stood at 55.5 nM on Vasopressin V1a receptor [1] and 8170 nM at Vasopressin V2 receptor [3]. The Ratio in assay [2] was found to be 150.

With `Cc1nnc(-c2ccc(-c3ccccc3)cc2)n1-c1ccccc1OCCCC1CCNCC1`, the figures for the Ki at Vasopressin V1a receptor [1] and on Vasopressin V2 receptor [3] were 7.84 nM and 7370 nM, respectively. Also, in assay [2], the Ratio was determined as 940.

Regarding `Cc1nnc(-c2ccc(-c3ccccc3)cc2)n1-c1ccccc1OCCCCCCN1CCC(N2CCCCC2)CC1`, the inhibition constant Ki on Vasopressin V1a receptor [4] was determined as 9.69 nM; on Vasopressin V2 receptor [6], 1010 nM; on Vasopressin V1a receptor [1] it was 1.05 nM; on Vasopressin V2 receptor [3] it was 979 nM. In addition, the Ratio stood at 100 in assay [5] and 930 in assay [2].

Regarding `Cc1nnc(-c2ccc(-c3ccccc3)cc2)n1-c1ccccc1OCCCCCN1CCN(C)CC1`, the Ki was found to be 4.09 nM at Vasopressin V1a receptor [1] and 4850 nM on Vasopressin V2 receptor [3]. Besides, the Ratio in assay [2] stood at 1200.

On to `Cc1nnc(-c2ccc(-c3ccccc3)cc2)n1-c1ccccc1OCCCCCCN1CCN(C)CC1`, for which the Ki at Vasopressin V1a receptor [4] worked out at 17.3 nM; at Vasopressin V2 receptor [6], 1240 nM; on Vasopressin V1a receptor [1], 1.04 nM; on Vasopressin V2 receptor [3], 1780 nM. The Ratio in assay [5] was found to be 72; in assay [2] it was 1700.

Consider `COc1ccccc1-n1c(C)nnc1-c1ccc(-c2ccccc2)cc1`, for which the results for the Ki at Vasopressin V1a receptor [1] and at Vasopressin V2 receptor [3] were 120 nM and 2460 nM, respectively. The Ratio in assay [2] worked out at 21.

Consider `Cc1nnc(-c2ccc(-c3ccccc3)cc2)n1-c1ccccc1OCCCCCCCCCCN1CCN(C)CC1`, for which the Ki at Vasopressin V1a receptor [1] is 39.4 nM; at Vasopressin V2 receptor [3], 14300 nM. The Ratio in assay [2] is 360.

As to `COc1ccc(S(=O)(=O)N2c3ccc(Cl)cc3[C@](O)(c3ccccc3Cl)[C@@H]2C(=O)N2CCC[C@H]2C(N)=O)cc1OC` [RELCOVAPTAN], the Ki on Vasopressin V2 receptor [6] was 285 nM; at Vasopressin V2 receptor [3], 178 nM.

Regarding `Cc1cccc(OCCCCCCN2CCN(C)CC2)c1-n1c(C)nnc1-c1ccc(-c2ccccc2)cc1`, the Ki is 102 nM at Vasopressin V1a receptor [4], 11700 nM on Vasopressin V2 receptor [6], 1.46 nM at Vasopressin V1a receptor [1] and 14400 nM at Vasopressin V2 receptor [3]. Further, the Ratio was determined as 110 in assay [5] and 9900 in assay [2].

In the case of `Cc1nnc(-c2ccc(-c3ccccc3)cc2)n1-c1ccccc1OCCCN1CCN(C)CC1`, the Ki amounted to 38.3 nM on Vasopressin V1a receptor [1] and 10200 nM at Vasopressin V2 receptor [3]. For the same molecule, the Ratio in assay [2] was found to be 270.

With `Cc1nnc(-c2ccc(-c3ccccc3)cc2)n1-c1ccccc1OCCCCCC(=O)N1CCN(C)CC1`, the Ki on Vasopressin V1a receptor [1] is 9.16 nM; on Vasopressin V2 receptor [3], 6650 nM. Moreover, the Ratio in assay [2] is 730.

As to `Cc1nnc(-c2ccc(-c3ccccc3)cc2)n1-c1ccccc1OCCCCCCn1ccnc1`, the Ki worked out at 9.06 nM on Vasopressin V1a receptor [1] and 11100 nM on Vasopressin V2 receptor [3]. Further, the Ratio in assay [2] was 1200.

In the case of `Cc1cccc(OCc2ccc(C(=O)N3CCN(C)CC3)cc2)c1-n1c(C)nnc1-c1ccc(-c2ccccc2)cc1`, the Ki on Vasopressin V1a receptor [1] was 8.09 nM; on Vasopressin V2 receptor [3], 8520 nM. For the same molecule, the Ratio in assay [2] was 1100.

Take `Cc1cccc(OCc2ccc(C(=O)N3CCC(N4CCCCC4)CC3)cc2)c1-n1c(C)nnc1-c1ccc(-c2ccccc2)cc1`: the Ki at Vasopressin V1a receptor [4] amounted to 32.4 nM; on Vasopressin V2 receptor [6] it was 1840 nM; on Vasopressin V1a receptor [1] it was 1.01 nM; at Vasopressin V2 receptor [3] it was 1920 nM. The values for the Ratio in assay [5] and in assay [2] were 57 and 1900, respectively.

Regarding `CC(=O)NCCCOc1ccc(C(=O)N2CCC(N3C(=O)CCc4ccccc43)CC2)cc1`, the Ratio in assay [5] is > 430. Besides, the Ki on Vasopressin V2 receptor [6], on Vasopressin V1a receptor [1] and at Vasopressin V2 receptor [3] was > 10000 nM throughout.

Take `Cc1nnc(-c2ccc(-c3ccccc3)cc2)n1-c1ccccc1OCCCCCCN1CCCCC1`: the Ki at Vasopressin V1a receptor [1] is 13.9 nM; on Vasopressin V2 receptor [3], 6930 nM. Moreover, the Ratio in assay [2] was 500.

Consider `Cc1nnc(-c2ccc(-c3ccccc3)cc2)n1-c1cccc(OCCCCCCN2CCN(C)CC2)c1`, for which, at Vasopressin V1a receptor [1], the Ki stood at 214 nM.

For the molecule `Cc1nnc(-c2ccc(-c3ccccc3)cc2)n1-c1ccccc1OCCCCCCCCN1CCN(C)CC1`, the Ki on Vasopressin V1a receptor [1] was 13.2 nM; at Vasopressin V2 receptor [3], 8890 nM. In assay [2], the Ratio was 670.
